Laboratory results as given in ChEMBL document CHEMBL4049426, “Identification of the Clinical Candidate (R)-(1-(4-Fluorophenyl)-6-((1-methyl-1H-pyrazol-4-yl)sulfonyl)-4,4a,5,6,7,8-hexahydro-1H-pyrazolo[3,4-g]isoquinolin-4a-yl)(4-(trifluoromethyl)pyridin-2-yl)methanone (CORT125134): A Selective Glucocorticoid Receptor (GR) Antagonist” (J Med Chem, 2017).
Active and inactive are the calls of the source. No cut-off for these calls is given here.

How the values were obtained:
[1] = target: T1, Glucocorticoid receptor (Homo sapiens) (UniProt P04150); assay: Displacement of fluormone GS Red from human glucocorticoid receptor at 1 uM after 4 hrs by fluorescence polarization assay relative to control
T1 sequence (whole entry): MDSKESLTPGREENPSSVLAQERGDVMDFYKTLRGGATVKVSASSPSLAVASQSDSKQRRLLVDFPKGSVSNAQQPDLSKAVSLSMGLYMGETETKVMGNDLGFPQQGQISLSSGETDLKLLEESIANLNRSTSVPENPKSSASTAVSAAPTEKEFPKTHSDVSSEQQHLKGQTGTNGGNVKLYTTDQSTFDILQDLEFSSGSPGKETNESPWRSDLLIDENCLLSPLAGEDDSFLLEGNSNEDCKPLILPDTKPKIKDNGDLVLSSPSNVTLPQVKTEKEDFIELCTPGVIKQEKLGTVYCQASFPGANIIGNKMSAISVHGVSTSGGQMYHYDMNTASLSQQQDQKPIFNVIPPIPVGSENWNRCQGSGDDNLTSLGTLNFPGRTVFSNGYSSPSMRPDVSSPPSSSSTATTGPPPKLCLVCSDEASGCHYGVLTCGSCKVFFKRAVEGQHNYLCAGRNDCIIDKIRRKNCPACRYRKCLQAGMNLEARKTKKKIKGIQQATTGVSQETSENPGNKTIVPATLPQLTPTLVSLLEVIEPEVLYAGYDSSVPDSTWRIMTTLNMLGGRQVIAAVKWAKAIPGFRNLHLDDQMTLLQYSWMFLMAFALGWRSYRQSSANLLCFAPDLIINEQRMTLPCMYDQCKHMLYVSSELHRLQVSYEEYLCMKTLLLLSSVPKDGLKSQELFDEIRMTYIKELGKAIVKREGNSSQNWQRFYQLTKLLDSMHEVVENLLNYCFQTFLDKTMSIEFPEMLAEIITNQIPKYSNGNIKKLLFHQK

Cytochrome P450 3A5 = Cytochrome P450 3A5 (Homo sapiens, UniProt P20815); assay: Time-dependent inhibition of CYP3A5 (unknown origin); format: ADME
Chain of Cytochrome P450 3A5 (P20815 whole entry): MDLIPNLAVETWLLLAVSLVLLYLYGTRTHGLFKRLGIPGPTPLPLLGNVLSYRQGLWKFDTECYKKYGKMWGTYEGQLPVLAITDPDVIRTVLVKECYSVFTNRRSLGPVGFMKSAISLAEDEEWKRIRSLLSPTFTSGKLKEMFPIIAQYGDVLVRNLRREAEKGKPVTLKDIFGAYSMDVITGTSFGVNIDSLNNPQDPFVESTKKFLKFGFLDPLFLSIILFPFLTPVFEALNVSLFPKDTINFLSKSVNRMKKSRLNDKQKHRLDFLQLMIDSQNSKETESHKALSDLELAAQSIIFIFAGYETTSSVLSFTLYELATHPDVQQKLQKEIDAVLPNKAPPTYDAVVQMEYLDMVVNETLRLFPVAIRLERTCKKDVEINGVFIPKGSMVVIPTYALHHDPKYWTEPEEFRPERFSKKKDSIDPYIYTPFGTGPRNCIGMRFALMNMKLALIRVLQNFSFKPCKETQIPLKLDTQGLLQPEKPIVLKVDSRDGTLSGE

[2] = target: T2, Glucocorticoid receptor (Rattus norvegicus) (UniProt P06536); assay: (§1) Antagonist activity at rat glucocorticoid receptor in primary hepatocytes assessed as dexamethasone-induced tyrosine amino transferase activity preincubated for 30 mins followed by dexamethasone addition measured after 20 hrs; format: cell-based
T2 sequence (whole entry): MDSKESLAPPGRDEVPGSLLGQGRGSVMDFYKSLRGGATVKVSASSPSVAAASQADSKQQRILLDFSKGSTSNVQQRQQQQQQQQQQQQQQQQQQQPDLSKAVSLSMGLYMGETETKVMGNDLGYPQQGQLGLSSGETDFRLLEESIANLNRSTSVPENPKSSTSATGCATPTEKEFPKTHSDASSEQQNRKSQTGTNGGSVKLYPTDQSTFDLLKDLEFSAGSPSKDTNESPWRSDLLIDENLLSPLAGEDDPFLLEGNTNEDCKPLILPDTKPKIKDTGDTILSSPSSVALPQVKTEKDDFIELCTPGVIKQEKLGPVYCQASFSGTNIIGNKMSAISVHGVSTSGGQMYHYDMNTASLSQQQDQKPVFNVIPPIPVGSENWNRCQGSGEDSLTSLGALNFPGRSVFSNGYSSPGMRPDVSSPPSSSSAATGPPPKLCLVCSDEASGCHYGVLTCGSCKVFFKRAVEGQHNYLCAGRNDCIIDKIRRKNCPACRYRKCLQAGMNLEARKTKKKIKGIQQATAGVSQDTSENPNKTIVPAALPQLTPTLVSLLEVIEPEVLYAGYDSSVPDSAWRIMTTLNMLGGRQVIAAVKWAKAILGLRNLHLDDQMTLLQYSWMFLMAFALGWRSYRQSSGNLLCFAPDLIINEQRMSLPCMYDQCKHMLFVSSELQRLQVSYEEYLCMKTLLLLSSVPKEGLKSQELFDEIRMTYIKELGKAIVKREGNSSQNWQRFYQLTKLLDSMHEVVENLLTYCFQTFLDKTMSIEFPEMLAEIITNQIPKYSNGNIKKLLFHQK

Glucocorticoid receptor [3] = target: T3, Glucocorticoid receptor (Rattus norvegicus, UniProt P06536); assay: as §1; format: cell-based
T3 sequence (P06536 whole entry): T2 sequence (whole entry)

Rattus norvegicus = assay: In vivo antagonist activity at glucocorticoid receptor in Sprague-Dawley rat assessed as reduction in cortisone-induced plasma glucose levels at 30 mg/kg, po bid via gavage for 6 days pretreated for 12 hrs followed by cortisone 21-acetate treatment measured 24 hrs after last cortisone 21-acetate treatment; format: functional, organism-based
Outline: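 Male Sprague Dawley rats (200-250g), 3-day vehicle baseline, groups of eight. Compound as suspension in DMSO:Tween 80:0.5% HPMC 10:0.1:89.9, oral gavage twice daily for 6 days; cortisone 21-acetate 30mg/kg s.c. daily in 1% methylcellulose. Tail-vein blood 24 h after last cortisone (12 h after last compound); glucose by clinical reagent, insulin by ultrasensitive rat ELISA.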

[4] = target: T4, Glucocorticoid receptor (Canis lupus familiaris) (UniProt A0A8C0QLS2); assay: (§2) Antagonist activity at dog glucocorticoid receptor in primary hepatocytes assessed as dexamethasone-induced tyrosine amino transferase activity preincubated for 30 mins followed by dexamethasone addition measured after 20 hrs; format: cell-based
T4 sequence (whole entry): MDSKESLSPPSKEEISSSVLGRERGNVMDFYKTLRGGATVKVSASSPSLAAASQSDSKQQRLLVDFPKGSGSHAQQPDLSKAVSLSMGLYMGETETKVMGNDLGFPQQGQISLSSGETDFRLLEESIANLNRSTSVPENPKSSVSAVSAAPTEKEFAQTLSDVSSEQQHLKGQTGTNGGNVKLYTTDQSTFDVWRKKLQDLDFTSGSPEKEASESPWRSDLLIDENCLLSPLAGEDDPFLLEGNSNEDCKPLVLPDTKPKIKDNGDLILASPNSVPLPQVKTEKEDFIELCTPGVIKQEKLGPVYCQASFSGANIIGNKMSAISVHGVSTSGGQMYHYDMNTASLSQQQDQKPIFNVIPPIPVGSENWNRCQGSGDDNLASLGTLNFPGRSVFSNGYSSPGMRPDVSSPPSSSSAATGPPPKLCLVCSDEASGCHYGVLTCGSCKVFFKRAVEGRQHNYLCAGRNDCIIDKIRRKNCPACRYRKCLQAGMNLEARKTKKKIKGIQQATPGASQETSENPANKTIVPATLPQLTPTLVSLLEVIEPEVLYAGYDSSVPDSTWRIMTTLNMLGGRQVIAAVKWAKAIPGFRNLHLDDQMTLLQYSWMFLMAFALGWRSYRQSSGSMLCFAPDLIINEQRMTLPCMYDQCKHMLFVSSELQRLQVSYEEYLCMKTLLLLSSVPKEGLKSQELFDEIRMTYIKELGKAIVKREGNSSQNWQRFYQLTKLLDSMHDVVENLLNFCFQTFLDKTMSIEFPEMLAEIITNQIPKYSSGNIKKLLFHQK

Glucocorticoid receptor [5] = target: T5, Glucocorticoid receptor (Canis lupus familiaris, UniProt A0A8C0QLS2); assay: as §2; format: cell-based
T5 sequence (A0A8C0QLS2 whole entry): T4 sequence (whole entry)

In the case of `Cn1cc(S(=O)(=O)N2CCC3=Cc4c(cnn4-c4ccc(F)cc4)C[C@]3(C(=O)c3cc(C(F)(F)F)ccn3)C2)cn1` [RELACORILANT], the inhibition [1] is reported as 100%, the TDI (Cytochrome P450 3A5) is reported as “Not Active” and the Imax [2] is reported as 54.2%. The Ki (Glucocorticoid receptor [3]) was 12 nM, the inhibition (Rattus norvegicus) was “Active” and the Imax [4] was 31%. The Ki (Glucocorticoid receptor [5]) was > 10000 nM.
